From PubChem BioAssay
FID counter – displaces DNA intercalator in HCV helicase counter-screen | DNA fluorescent intercalator displacement, fluorescence | inhibition, % at 7.9 µM | 0.17% of 290,000 active | AID 1845; in the data active = inhibition above about 37%;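 note: higher means more ethidium bromide displaced from hairpin DNA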
MEKK3 PB1 HTS – raises or lowers MEK5 binding to the human MEKK3 PB1 domain | bead-based flow cytometry, Alexa488-MEK5 binding to MEKK3; actives lie on both sides; 0 = blocked by unlabeled MEK5, 100 = vehicle | binding response (% of control), % at 10 µM | 1.4% of 290,000 active;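 active = binding response more than 3 SD above or below the average of its plate-row segment, actives on both sides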;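 note: Alexa488 bead fluorescence after subtracting the streptavidin-only scavenger bead signal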
Target sequence (Q99759 whole entry, looked up, the tested form may be a part): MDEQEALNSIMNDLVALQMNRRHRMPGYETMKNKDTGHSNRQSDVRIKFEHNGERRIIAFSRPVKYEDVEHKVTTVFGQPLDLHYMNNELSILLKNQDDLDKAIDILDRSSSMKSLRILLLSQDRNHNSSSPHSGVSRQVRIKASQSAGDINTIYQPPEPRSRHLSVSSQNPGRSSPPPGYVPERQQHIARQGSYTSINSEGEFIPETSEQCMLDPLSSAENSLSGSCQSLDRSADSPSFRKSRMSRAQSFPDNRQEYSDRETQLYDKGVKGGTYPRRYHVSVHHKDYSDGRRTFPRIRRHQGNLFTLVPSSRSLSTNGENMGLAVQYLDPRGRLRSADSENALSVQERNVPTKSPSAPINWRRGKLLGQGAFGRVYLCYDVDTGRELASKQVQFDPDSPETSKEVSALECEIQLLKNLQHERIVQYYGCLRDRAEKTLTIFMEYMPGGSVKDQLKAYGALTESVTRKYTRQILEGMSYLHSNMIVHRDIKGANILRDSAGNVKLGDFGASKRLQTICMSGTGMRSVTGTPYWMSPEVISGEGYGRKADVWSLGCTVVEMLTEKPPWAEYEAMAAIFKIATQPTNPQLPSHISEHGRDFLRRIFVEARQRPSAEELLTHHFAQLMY
NS3 helicase inh – inhibitors of Hepatitis C virus NS3 helicase. NS3 helicase DNA unwinding, Cy5 molecular beacon fluorescence. inhibition, % at 10.9 µM. 0.56% of 290,000 active. AID 1800;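 active = inhibition above the mean of all tested compounds plus 3 SD, set per campaign, cut at about 35% in these data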
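Measured by: Cy5 fluorescence, 0 and 60 min reads / Assay system: NS3 helicase fragment of HCV / Control set: low DMSO, high thioflavine S at 110 µM / Times: 1 h reaction at 25 °C, ATP-initiated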
MEKK2wt PB1 HTS – raises or lowers MEK5 binding to wildtype human MEKK2 PB1 domain. 1.1% of 290,000 active. Q9Y2U5. bead flow cytometry, Alexa488-MEK5 binding to MEKK2 WT; actives lie on both sides. binding response (% of control), % at 10 µM; in the data active = binding response below about 67% or above about 130%
MEKK2 mut-MEK5 – signal of MEK5 binding to mutant human MEKK2 PB1 domain. bead flow cytometry, Alexa488-MEK5 binding to MEKK2 mutant. percent response, % at 10 µM. 0.35% of 290,000 active. AID 1530; in the data active = percent response above about 24%, passing the limit was not always enough
T cruzi inh – blocks replication of Trypanosoma cruzi | 1.4% of 300,000 active | inhibition, % (concentration not given with the values) | AID 1885 | T. cruzi beta-gal in NIH3T3, luminescence, 90 h;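 active = mean inhibition across valid replicates above about 55%, limit read from the data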;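 note: signal also drops with host cell toxicity which is not excluded here; higher percent means less beta-gal luminescence so fewer parasites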
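System – NIH/3T3 host cells with β-galactosidase reporter T. cruzi · Doses – single 50 nL compound addition per well in DMSO · Reagent – 5000 T. cruzi trypomastigotes/well · Medium – Low-serum DMEM with 2% FBS · Timing – ≥90 h infection period, 3 h prior cell attachment · Evaluation – parasite load inhibition, % · Technique – GalScreen luminescence, 60 min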
MEKK2wt confirm – raises or lowers MEK5 binding to wildtype human MEKK2, retest; shares compounds with MEKK3 PB1 HTS; bead flow cytometry, Alexa488-MEK5 binding to MEKK2 WT; actives lie on both sides; binding response (% of control), % at 10 µM; 2.4% of 5,900 active; in the data active = binding response below about 16% or above about 210%; inactive = in between
MEKK2mut confirm – signal of MEK5 binding to mutant human MEKK2, retest | AID 1893 | percent response, % at 10 µM | 2% of 5,900 active | shares compounds with MEKK3 PB1 HTS | bead flow cytometry, Alexa488-MEK5 binding to MEKK2 mutant; in the data active = percent response mostly above about 71%, no sharp cut-off; inactive = mostly below about 38%;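 note: higher means compound restores mutant binding toward wildtype level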
MEKK3-MEK5 inh – confirmation of inhibitors of MEK5 binding to human MEKK3; shares compounds with MEKK3 PB1 HTS; bead flow cytometry, Alexa488-MEK5 binding to MEKK3; hits give low values; binding response (% of control), % at 10 µM; 1.8% of 5,900 active;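 active = binding response below 72% of control, or above a set upper limit, though filed actives all read lower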;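 note: lower values mean stronger disruption of MEK5 binding to MEKK3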
A number is an active result; i = inactive; nt = not tested or not shown; [ ] = dose if it differs, or a comment. An excerpt weighted towards active compounds, which were near 4.1% of everything screened.

SMILES	FID counter	MEKK3 PB1 HTS	NS3 helicase inh	MEKK2wt PB1 HTS	MEKK2 mut-MEK5	T cruzi inh	MEKK2wt confirm	MEKK2mut confirm	MEKK3-MEK5 inh
NC(=O)c1ccc(/C=N/O)[n+](Cc2ccccc2)c1	i	i	i	i	i	i	nt	nt	nt
O=C(c1ccc2oc(CCc3ccccc3)nc2c1)N1CC[C@H](O)C1	i	i	i	i	i	i	nt	nt	nt
Clc1ccc(CO/N=C2\CCCc3nonc32)cc1	i	145.0	i	i	i	i	i	i	i
CCCN(CCC)CC(O)Cn1cc(/C=C/C(=O)c2ccccc2)c2ccccc21 (stereo unspecified)	i	i	i	154.0	i	i	i	i	i
O=C1CCCC2=C1C(c1ccc(Br)cc1)c1c([nH]c(=S)[nH]c1=O)N2 (stereo unspecified)	i	i	i	i	i	i	nt	nt	nt
Cc1nc(N2CCN(C(=O)c3ccco3)CC2)[nH]c(=O)c1C	i	i	i	i	i	i	nt	nt	nt
CC1CCCC(NC(=O)COC(=O)c2sc3ccccc3c2Cl)C1C (stereo unspecified)	i	135.0	i	i	i	i	i	i	i
Cc1ccc(S(=O)(=O)N2CCC(C(=O)OCC(=O)Nc3cc(S(C)(=O)=O)ccc3Cl)CC2)cc1C	i	i	i	i	i	i	nt	nt	nt
CCCCC(=O)NC(c1ccccc1Cl)c1c(O)ccc2ccccc12 (stereo unspecified)	i	i	i	i	i	i	nt	nt	nt
CNC(=S)N1CCN(CCNC2=CC(=O)CC(C)(C)C2)CC1	i	i	i	i	i	i	nt	nt	nt
CCCn1c(C)cc(C(=O)CSc2nc3nc(C)cc(C)n3n2)c1C	i	135	i	i	i	i	i	i	i
C/C(=N\NC(=O)c1cc(O)ccc1O)c1cccc(NC(=O)c2cccc(Cl)c2)c1	i	i	i	i	i	i	nt	nt	nt
CC[C@]1(c2cccc(C)c2)C(=O)N(C(=O)OC)N1C(=O)OC	i	i	i	66	59	i	i	i	i
CSc1ccc2c(c1)N(CCC1CCCCN1C)c1ccccc1S2 (stereo unspecified)	i	i	i	176.0	i	i	i	i	i
N#CCCN(C(=O)COC(=O)c1ccc2c(=O)n3c(nc2c1)CCC3)c1ccccc1	i	i	i	i	i	i	nt	nt	nt
CCOc1cc(N2CCOCC2)c(OCC)cc1NC(=O)CN1CCCC1	i	132	i	i	i	i	i	i	i
CCOC(=O)c1ccc(NC(=O)c2nn(CC)cc2Br)cc1	i	0.0[inhibitor]	i	-4.0[inhibitor]	i	i	i	i	i
N#CC1=C(N)NC(SCc2ccc(Cl)cc2)=C(C#N)C12CCCCC2	i	i	i	i	i	i	nt	nt	nt
O=C(Nc1nc2ccc(S(=O)(=O)N3CCCCC3)cc2s1)c1ccncc1	i	i	i	i	i	i	nt	nt	nt
CCOc1ccc(C(=O)Nc2ccc3nc(N4CCN(CC)CC4)cc(C)c3c2)cc1	i	i	i	148	i	i	i	i	i
O=C1NC(=Nc2ccccc2)/C(=C/c2ccco2)S1	i	132.0	i	i	i	i	i	i	i
O=C(COC(=O)c1cccc(C(=O)OCC(=O)NC2CC2)n1)NC1CC1	i	i	i	i	i	i	nt	nt	nt
CC(C)OC(=O)C(C)Oc1ccc(C(=O)NCCc2ccccc2)cc1 (stereo unspecified)	i	123.0	i	i	i	i	i	i	i
CCOC(=O)c1ccc(-n2c(C)nc3c(cnn3-c3ccccc3Cl)c2=O)cc1	i	124	i	i	i	i	i	i	i
CCOc1ccc(CCNC(=O)C2CC(=O)N(c3ccc4c(c3)OCCO4)C2)cc1OCC (stereo unspecified)	nt	nt	nt	nt	nt	i	nt	nt	nt
SMILES	FID counter	MEKK3 PB1 HTS	NS3 helicase inh	MEKK2wt PB1 HTS	MEKK2 mut-MEK5	T cruzi inh	MEKK2wt confirm	MEKK2mut confirm	MEKK3-MEK5 inh
CCCC1Cc2c(sc(NC(=S)NC(=O)c3ccccc3)c2C#N)CO1 (stereo unspecified)	i	134.0	i	i	i	i	i	i	i
CCC(c1nnnn1Cc1ccc2c(c1)OCO2)N1CCN(CC)CC1 (stereo unspecified)	i	131	i	i	i	i	i	i	i
O=C(NCc1ccco1)C1CCN(c2ccc(S(=O)(=O)N3CCOCC3)cc2[N+](=O)[O-])CC1	i	71.0[inhibitor]	i	i	i	i	i	i	i
Cc1ccc2c(c1)C(=NC1CCCCC1)c1cc3ccccc3nc1-2	i	67[inhibitor]	i	i	i	i	i	i	i
O=C(COC(=O)c1sc2ccccc2c1Cl)NCC1CCCCC1	i	i	i	i	i	i	nt	nt	nt
Oc1ccccc1OCc1nc2ccccc2s1	i	i	i	i	i	i	nt	nt	nt
C[C@H](NS(=O)(=O)c1ccc(Cl)c(Cl)c1)C(=O)OCc1cc(=O)n2cc(Br)ccc2n1	i	131.0	i	i	i	i	i	i	i
NC1=NC[C@@H](Cc2ccc(O)cc2)N1CCc1cccc2ccccc12	nt	i	nt	i	i	i	nt	nt	nt
C#CCOCCOCCOCCNc1nc(N2CCN(C(=O)C([C@@H](C)CC)n3cc(C(N)COC(=O)C(F)(F)F)nn3)CC2)nc(N2CCN(C(=O)[C@H](Cc3cc4ccccc4[nH]3)n3cc(C(N)CO)nn3)CC2)n1 (stereo partly specified)	nt	i	nt	143.0	i	i	i	i	i
COc1cc(NC(=O)c2cc(-c3ccco3)on2)cc(OC)c1OC	i	i	i	i	i	i	nt	nt	nt
C#CCOCCOCCOCCNc1nc(N2CCN(C(=O)[C@H]([C@@H](C)CC)n3cc([C@@H](N)CC(C)C)nn3)CC2)nc(N2CCN(C(=O)[C@H](Cc3cc4ccccc4[nH]3)n3cc([C@@H](N)CC(C)C)nn3)CC2)n1	nt	i	nt	151.0	52.0	i	252.0	169.0	i
O=C(Nc1ccccc1)N1CCCC(c2nc(-c3ccc(F)cc3)no2)C1 (stereo unspecified)	i	i	i	i	i	i	nt	nt	nt
COc1cccc(C(=O)OCC(=O)NC(C)CCc2ccccc2)c1O (stereo unspecified)	i	i	i	i	i	i	nt	nt	nt
COc1ccc(NC(=O)c2nc[nH]c2C(=O)N2CCC(C)CC2)cc1	nt	75.0[inhibitor]	nt	i	i	i	i	i	i
Cc1nc([N+](=O)[O-])c(Sc2nc3ccccc3n2C)n1Cc1ccccc1	i	i	i	i	i	i	nt	nt	nt
COc1ccc(C(C(=O)NC2CCCCC2)N(CC2CCCO2)C(=O)C2COc3ccccc3O2)cc1OC (stereo unspecified)	i	129	i	i	i	i	i	i	i
